Assay [1] can be described thus: RPL19A-GFP modulators, yeast TOR pathway, confirmation, cell-based, S. cerevisiae, flow cytometry, cherry picks, mother/daughter gates (AID 2270;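 active = GFP response below 50% of the DMSO control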). Particulars: S. cerevisiae RPL19A-GFP strain, 3 h, at 10 µM, stronger effect = lower value, 100 = same GFP as DMSO wells.
A short description of assay [2]: LAP4-GFP expression modulators in yeast, confirmation, cell-based, cherry picks, flow cytometry, mother/daughter gates (AID 2271;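 active = GFP response above 150% of the DMSO control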;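 also: ratio of sample to DMSO plate mean so 100% equals DMSO level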). Conditions: S. cerevisiae LAP4-GFP strain, 3 h, at 10 µM, stronger effect = higher value, 100 means same as DMSO control. In short, it runs like this:
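Measured by: GFP by flow cytometry. Test system: GFP-fusion yeast strain. Input: yeast cells seeded at OD600 of 0.2. Timing: 30 °C, 3 h compound incubation, rotating. Buffer or medium: synthetic complete medium for yeast. Benchmarks: DMSO-only negative wells, rapamycin 400 ng/mL positive wells. Compound: 10 µM single dose.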

The nature of assay [3]: modulators of MEP2-GFP levels in yeast, confirmation, S. cerevisiae, flow cytometry GFP, cherry picks (AID 2272;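 active = GFP response above 150% of the DMSO control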;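 also: ratio of well signal to plate DMSO mean so 100% equals DMSO level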). Conditions: S. cerevisiae MEP2-GFP strain, 3 h, at 10 µM, stronger effect = higher value. For orientation: A flow cytometer gives signals particle by particle.
A short description of assay [4]: AGP1-GFP expression modulators, hit retest, confirmation, cell-based, flow cytometry, S. cerevisiae, cherry picks (AID 2273).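 Also: median GFP channel fluorescence over the whole cell population gate.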 Particulars: S. cerevisiae AGP1-GFP strain, 3 h, at 10 µM.
Assay [5] can be described thus: modulators of CIT2-GFP expression in yeast, confirmation, S. cerevisiae, GFP fusion, cherry picks, mother/daughter gates (AID 2274). Particulars: S. cerevisiae CIT2-GFP strain, flow cytometry, 3 h, at 10 µM, stronger effect = higher value.
Where [6] appears, read: measured here: daughter cell gate.
Where [7] appears, read: measured here: mother cell gate.
Setting [8] is: measured here: daughter cell gate response.
[9] abbreviates: measured here: mother cell gate response.

Activity calls are given as the source filed them.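 The calls were made as follows, unless noted: active = GFP response above 150% of the DMSO level; inconclusive = fewer than 70 events counted for a yeast strain; inactive = the rest.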

Turning to `Cc1ccc(Oc2nc(-c3ccccn3)nc3ccccc23)cc1`, the GFP response vs DMSO in assay [1] is 98.2% (inactive); in assay [1] (setting [6]), 94.7%; in assay [1] (setting [7]), 97.8%; in assay [3], 103% (inactive). In addition, the GFP response relative to DMSO in assay [2] was 110% (inactive); in assay [2] (setting [8]), 107%; in assay [2] (setting [9]) it was 110%. Further, the GFP response, % of DMSO in assay [4] is 92.2% (inactive); in assay [5], 91.5% (inactive); in assay [5] (setting [6]), 92%; in assay [5] (setting [7]), 90.7%.
Consider `CC1=C(C)/C(=N\OS(=O)(=O)c2ccccc2)C=CC1=O`, for which the GFP response vs DMSO is 99.1% (inactive) in assay [1], 98.8% in assay [1] (setting [6]), 91.2% in assay [1] (setting [7]) and 112% (inactive) in assay [3]. Besides, the figures for the GFP response relative to DMSO in assay [2], in assay [2] (setting [8]) and in assay [2] (setting [9]) were 250% (active), 196% and 236%, respectively. The GFP response, % of DMSO in assay [4] was 93.4% (inactive); in assay [5] it was 105% (inactive); in assay [5] (setting [6]), 111%; in assay [5] (setting [7]), 95.6%.
On to `COc1cc(NC(=O)c2ccc(F)cc2)ccc1NC(=O)c1cc2ccccc2o1`, for which the GFP response vs DMSO in assay [1] was 98% (inactive); in assay [1] (setting [6]), 99.1%; in assay [1] (setting [7]), 94.3%; in assay [3] it was 101% (inactive). For the same compound, the GFP response relative to DMSO in assay [2] was 96.1% (inactive); in assay [2] (setting [8]) it was 96.6%; in assay [2] (setting [9]), 96.2%. Besides, the GFP response, % of DMSO in assay [4] was 102% (inactive); in assay [5], 94.7% (inactive); in assay [5] (setting [6]), 96.8%; in assay [5] (setting [7]) it was 94.7%.
On to `Cc1ccc(CCN2CC(C(=O)NCCCN(C)Cc3ccccc3)CC2=O)cc1` (configuration not stated), for which the GFP response vs DMSO in assay [1] was 99.1% (inactive); in assay [1] (setting [6]) it was 99.3%; in assay [1] (setting [7]), 98%; in assay [3], 101% (inactive). Moreover, the GFP response relative to DMSO in assay [2] is 101% (inactive); in assay [2] (setting [8]), 104%; in assay [2] (setting [9]), 100%. For the same compound, the GFP response, % of DMSO was 103% (inactive) in assay [4], 98.6% (inactive) in assay [5], 103% in assay [5] (setting [6]) and 96% in assay [5] (setting [7]).
Regarding `O=c1[nH]c(CCl)nc2cc(-c3ccc(Cl)cc3)sc12`, the GFP response vs DMSO was 95.8% (inactive) in assay [1], 94.4% in assay [1] (setting [6]), 98.5% in assay [1] (setting [7]) and 107% (inactive) in assay [3]. Moreover, the values for the GFP response relative to DMSO in assay [2], in assay [2] (setting [8]) and in assay [2] (setting [9]) were 101% (inactive), 99.1% and 100%, respectively. For the same compound, the GFP response, % of DMSO in assay [4] is 96.5% (inactive); in assay [5], 93% (inactive); in assay [5] (setting [6]) it was 92%; in assay [5] (setting [7]), 78.5%.
Turning to `COc1cc(/C=C2\N=C(c3c(-c4ccccc4)noc3C)OC2=O)ccc1OC(C)=O`, the GFP response vs DMSO is 98.6% (inactive) in assay [1], 100% in assay [1] (setting [6]), 98.9% in assay [1] (setting [7]) and 100% (inactive) in assay [3]. The GFP response relative to DMSO in assay [2] is 91.5% (inactive); in assay [2] (setting [8]), 92.8%; in assay [2] (setting [9]), 89.7%. The GFP response, % of DMSO in assay [4] is 99.3% (inactive); in assay [5] it was 103% (inactive); in assay [5] (setting [6]), 103%; in assay [5] (setting [7]), 101%.
As to `Cc1ccc(N(C(=O)CCCC(=O)Nc2ccccn2)C(C(=O)NC2CCCC2)c2ccc(O)cc2)cc1C` (configuration not stated), the GFP response vs DMSO in assay [1] is 98.4% (inactive); in assay [1] (setting [6]) it was 99%; in assay [1] (setting [7]), 99.8%; in assay [3], 117% (inactive). Further, the GFP response relative to DMSO in assay [2] is 98.7% (inactive); in assay [2] (setting [8]), 98.7%; in assay [2] (setting [9]) it was 98.3%. Moreover, the GFP response, % of DMSO was 111% (inactive) in assay [4], 111% (inactive) in assay [5], 108% in assay [5] (setting [6]) and 112% in assay [5] (setting [7]).
Regarding `COc1ccccc1NC1=C(Cl)C(=O)N(c2ccccc2)C1=O`, the GFP response vs DMSO in assay [1] is 103% (inactive); in assay [1] (setting [6]) it was 103%; in assay [1] (setting [7]) it was 103%; in assay [3], 103% (inactive). Further, the GFP response relative to DMSO in assay [2] is 93.7% (inactive); in assay [2] (setting [8]), 92%; in assay [2] (setting [9]), 94.1%. In addition, the GFP response, % of DMSO is 97% (inactive) in assay [4], 103% (inactive) in assay [5], 105% in assay [5] (setting [6]) and 101% in assay [5] (setting [7]).
On to `O=C(Nc1nccs1)C1CCCN1S(=O)(=O)c1ccc(F)cc1` (configuration not stated), for which the GFP response vs DMSO in assay [1] was 98.8% (inactive); in assay [1] (setting [6]), 99.8%; in assay [1] (setting [7]), 100%; in assay [3], 100% (inactive). In addition, the GFP response relative to DMSO is 96.2% (inactive) in assay [2], 100% in assay [2] (setting [8]) and 95.2% in assay [2] (setting [9]). Further, the GFP response, % of DMSO is 100% (inactive) in assay [4], 110% (inactive) in assay [5], 103% in assay [5] (setting [6]) and 114% in assay [5] (setting [7]).
For the compound `CCOc1ccccc1C1N=C(c2ccc(OC)cc2)CC(c2ccccc2O)N1` (configuration not stated), the GFP response vs DMSO in assay [1] is 102% (inactive); in assay [1] (setting [6]) it was 103%; in assay [1] (setting [7]), 100%; in assay [3], 105% (inactive). The results for the GFP response relative to DMSO in assay [2], in assay [2] (setting [8]) and in assay [2] (setting [9]) were 106% (inactive), 99.7% and 109%, respectively. Further, the GFP response, % of DMSO is 102% (inactive) in assay [4], 110% (inactive) in assay [5], 108% in assay [5] (setting [6]) and 109% in assay [5] (setting [7]).
With `O=C(COC(=O)C1CCN(c2ccc(C(F)(F)F)cn2)CC1)Nc1cccc(F)c1`, the GFP response vs DMSO in assay [1] was 95% (inactive); in assay [1] (setting [6]) it was 94.6%; in assay [1] (setting [7]) it was 96.1%; in assay [3], 96.2% (inactive). Besides, the values for the GFP response relative to DMSO in assay [2], in assay [2] (setting [8]) and in assay [2] (setting [9]) were 102% (inactive), 102% and 100%, respectively. Also, the GFP response, % of DMSO in assay [4] was 97.2% (inactive); in assay [5] it was 104% (inactive); in assay [5] (setting [6]) it was 108%; in assay [5] (setting [7]) it was 102%.
Take `CCCCn1c(=O)c(C(=O)OCC)c(O)c2ccccc21`: the GFP response vs DMSO in assay [1] is 106% (inactive); in assay [1] (setting [6]) it was 101%; in assay [1] (setting [7]) it was 108%; in assay [3], 99% (inactive). Moreover, the GFP response relative to DMSO in assay [2] was 105% (inactive); in assay [2] (setting [8]), 102%; in assay [2] (setting [9]), 108%. Further, the GFP response, % of DMSO in assay [4] is 97.5% (inactive); in assay [5], 94.4% (inactive); in assay [5] (setting [6]) it was 90.2%; in assay [5] (setting [7]), 94.4%.
Turning to `N=C1/C(=C\c2ccc(Br)o2)C(=O)N=C2SC(CC(=O)N3CCCCC3)=NN12`, the GFP response vs DMSO in assay [1] was 97.4% (inactive); in assay [1] (setting [6]), 96.8%; in assay [1] (setting [7]), 95.5%; in assay [3], 103% (inactive). Moreover, the GFP response relative to DMSO is 104% (inactive) in assay [2], 103% in assay [2] (setting [8]) and 102% in assay [2] (setting [9]). Also, the GFP response, % of DMSO in assay [4] is 104% (inactive); in assay [5], 107% (inactive); in assay [5] (setting [6]), 108%; in assay [5] (setting [7]) it was 108%.
Regarding `C=CCn1c(=O)c(C(=O)NCCc2ccccc2)c(O)c2ccccc21`, the GFP response vs DMSO in assay [1] is 98.4% (inactive); in assay [1] (setting [6]), 98.9%; in assay [1] (setting [7]) it was 100%; in assay [3] it was 96.2% (inactive). Besides, the GFP response relative to DMSO in assay [2] is 90.2% (inactive); in assay [2] (setting [8]), 89.6%; in assay [2] (setting [9]), 91.9%. Further, the GFP response, % of DMSO in assay [4] was 102% (inactive); in assay [5] it was 99.7% (inactive); in assay [5] (setting [6]), 99.1%; in assay [5] (setting [7]), 101%.
Regarding `Cc1ccc(/C(C#N)=C\c2ccc(N3CCOCC3)o2)cc1`, the GFP response vs DMSO in assay [1] is 97.8% (inactive); in assay [1] (setting [6]) it was 97.1%; in assay [1] (setting [7]), 98%; in assay [3], 109% (inactive). Also, the GFP response relative to DMSO in assay [2] is 102% (inactive); in assay [2] (setting [8]) it was 104%; in assay [2] (setting [9]), 103%. The GFP response, % of DMSO in assay [4] is 99.4% (inactive); in assay [5] it was 98.8% (inactive); in assay [5] (setting [6]), 99.2%; in assay [5] (setting [7]), 99.3%.
Turning to `O=C1c2ccsc2SCCN1Cc1cccc(F)c1`, the GFP response vs DMSO in assay [1] is 96% (inactive); in assay [1] (setting [6]) it was 95.7%; in assay [1] (setting [7]) it was 96.8%; in assay [3] it was 92.6% (inactive). Also, the GFP response relative to DMSO in assay [2] was 103% (inactive); in assay [2] (setting [8]), 102%; in assay [2] (setting [9]) it was 104%. In addition, the GFP response, % of DMSO was 89.9% (inactive) in assay [4], 87.2% (inactive) in assay [5], 90.2% in assay [5] (setting [6]) and 84.6% in assay [5] (setting [7]).
Consider `Cc1ccc(C(=O)c2c3ccccc3[n+]([O-])n2CCO)cc1`, for which the GFP response vs DMSO in assay [1] is 97% (inactive); in assay [1] (setting [6]) it was 97.4%; in assay [1] (setting [7]), 96.6%; in assay [3], 98.3% (inactive). Moreover, the GFP response relative to DMSO was 96.7% (inactive) in assay [2], 96% in assay [2] (setting [8]) and 94% in assay [2] (setting [9]). Further, the GFP response, % of DMSO in assay [4] was 97.6% (inactive); in assay [5] it was 96.9% (inactive); in assay [5] (setting [6]), 99.1%; in assay [5] (setting [7]), 97.3%.

(Values after PubChem BioAssay.)
